# Shown are actives, neighbours in structure and some others; about 6.1% of the full set was active somewhere.
# Yeast lifespan up: yeast lifespan extension | S. cerevisiae growth with nicotinamide, OD615; deaD strain in restrictive glucose medium | 130,000 compounds, 0.68% hits | inhibition of the nicotinamide effect, % at 10 µM;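 active = inhibition above a set limit, placed 3 SD over the median of all compounds, cut at about 26% in these data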;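 note: 0% = nicotinamide-treated wells and 100% = cells grown without nicotinamide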
#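 Buffer or medium: CSMM-D glucose medium, restrictive; test system: modified budding yeast, DeaD strain; compound: single dose 10 µM compound, 0.25% DMSO; schedule: culture preincubation 4 h, compound exposure 48 h, both 30 °C; detection: optical density (absorbance) at 615 nm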
# WT yeast gro inh: growth inhibition of WT yeast, mitochondrial fusion screen; mitochondrial fusion phenotypic screen, WT strain; inhibition, % at 10 µM; 190,000 compounds, 2.1% hits; AID 1362; in the data active = inhibition above about 58%; tested in S. cerevisiae
# Yeast growth inh: reduces growth of yeast BB579 in restrictive medium; S. cerevisiae BB579 growth, OD615, 48 h; inhibition, % at 10 µM; 140,000 compounds, 0.51% hits;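 active = inhibition above a set limit, 3 SD over the mean compound inhibition, cut at about 44% in these data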
#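 Material: Saccharomyces cerevisiae DeaD strain BB579, replicative lifespan model yeast; buffer or medium: CSMM-D restrictive synthetic medium containing dextrose (glucose); compound: 10 µM single dose, DMSO 0.25%; timing: 48 h compound exposure at 30 °C after 4 h preincubation; signal: turbidity as optical density at 615 nm; benchmarks: positive control amphotericin B 10 µg/mL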
# Measles CPE: protection of cells from measles virus; Measles virus-infected cells, CPE protection, absorbance; protection (pct of control), % at 4 µM; 140,000 compounds, 1.5% hits; AID 841; in the data active = protection mostly above about 24%, no sharp cut-off; inactive = mostly below about 26%
# RAM network inh: inhibitors of the yeast RAM network; AID 868; inhibition, % at 50 µM; 190,000 compounds, 1.8% hits; S. cerevisiae dse1pr::URA3 reporter, 5-FOA growth OD615, 2 d; analog-sensitive cbk1-as2 kinase mutant strain;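 active = inhibition above a set limit, 3 SD over mean compound inhibition, cut at about 8.4% in these data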;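 note: 0% = DMSO-only wells with no growth and 100% = 10 µM 1-NA-PP1 full growth; inhibition rescues growth on 5-FOA so higher OD means more RAM inhibition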
# hDAT+cocaine: modulates human dopamine transporter uptake under cocaine | LLC-PK1 hDAT cells, [14C]-dopamine uptake with cocaine IC80; actives deviate in either direction | B-score at 10 µM | 110,000 compounds, 1.3% hits | AID 449768;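 active = Z score or B-score, a plate-position-corrected score, falls beyond the plate's 99.7% confidence bounds, in either direction; inactive = both scores lie inside the 99.7% bounds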;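 note: scored against the spread of the other compound wells on the same plate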
# Target sequence (Q01959 whole entry, looked up): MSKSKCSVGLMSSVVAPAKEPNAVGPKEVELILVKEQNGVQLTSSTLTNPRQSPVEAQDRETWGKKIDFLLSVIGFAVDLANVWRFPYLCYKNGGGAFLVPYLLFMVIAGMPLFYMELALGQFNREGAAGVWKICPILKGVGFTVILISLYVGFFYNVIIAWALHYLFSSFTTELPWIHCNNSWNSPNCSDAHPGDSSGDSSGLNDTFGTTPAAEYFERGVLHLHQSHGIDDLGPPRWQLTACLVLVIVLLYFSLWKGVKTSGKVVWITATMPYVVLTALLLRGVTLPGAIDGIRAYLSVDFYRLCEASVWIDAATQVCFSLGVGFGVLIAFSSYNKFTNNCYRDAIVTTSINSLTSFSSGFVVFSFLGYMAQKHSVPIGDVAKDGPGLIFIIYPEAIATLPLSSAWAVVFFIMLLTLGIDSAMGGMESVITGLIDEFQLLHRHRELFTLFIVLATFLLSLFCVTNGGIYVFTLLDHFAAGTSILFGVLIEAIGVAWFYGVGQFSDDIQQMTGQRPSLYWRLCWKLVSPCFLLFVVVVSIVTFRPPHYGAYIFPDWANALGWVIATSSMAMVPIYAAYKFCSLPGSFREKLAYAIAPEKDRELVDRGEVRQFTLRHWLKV
# * hit, by the source's call; x = no result given.
SMILES,Yeast lifespan up,WT yeast gro inh,Yeast growth inh,Measles CPE,RAM network inh,hDAT+cocaine
C/C(N)=C(/C#N)C(=O)CSc1nc2ccccc2c(=O)n1-c1ccc(C)cc1,-1.6,-6.4,-40.6,3.1,2.0,x
COc1ccc(N(C)C(=S)Oc2ccc(C(=O)Nc3ccccc3)cc2)cc1,-8.5,-6.4,-59.6,5.8,2.8,-0.789
O=C(Nc1nnc(-c2ccco2)o1)c1ccc(Cl)cc1,x,65.0*,x,x,2.1,x
CN(C(=O)CC(=O)Nc1ccc(Cl)c(Cl)c1)c1ccccc1,x,-2.6,x,x,1.2,x
COc1ccc(C2(C(=O)O)CCCC2)cc1,34.7*,-4.7,-26.7,6.4,1.6,-0.0201
C=CCNC(=O)/C(C#N)=C\c1cc(Cl)c(OCC)c(OC)c1,-4.1,5.8,-11.3,8.3,2.8,x
CC(/C=C/c1ccc(N(C)C)cc1)=N\N=C(/N)SC1CC(=O)N(c2ccc(C(=O)O)cc2)C1=O (stereo not given),3.0,16.8,-14.3,5.5,9.8*,x
Cc1ccc(S(=O)(=O)NNc2ccccc2)c(C)c1,-1.4,-1.9,-22.2,6.8,-0.5,x
CCN(CC)CCNCc1ccc(-c2ccc(Cl)cc2)o1,5.3,18.4,7.3,7.8,1.2,-0.146
CN(C)S(=O)(=O)c1cccc(NC(=O)COC(=O)CCSc2ccc(Cl)cc2)c1,-1.8,3.4,-39.2,5.7,7.8,x
CCN1CCc2c(OCC(=O)N3CCCCC3)cccc2C1=O,x,-6.2,x,x,2.7,x
COn1c(SCc2cccc(Cl)c2)nc2ccccc2c1=O,20.7,50.9,2.0,2.8,4.7,1.46
O=C(NC1CCCCCC1)c1cccc(COCC(F)(F)F)c1,x,5.8,-22.6,35.7*,-0.1,0.0347
CC(C)(O)[C@@H]1[C@@H]2C[C@@]3(CC[C@]4(C)C(CCC5[C@@]6(C)CC[C@H](O)C(C)(C)C6CC[C@]54C)[C@@H]13)C(=O)O2 (stereo not given in full),x,x,x,x,x,0.529
O=C(O)CSc1c(-c2cccs2)[nH]c2ccccc12,2.3,6.1,-16.2,40.1*,1.2,x
COc1ccc(-c2ccnc3nc(Sc4ncc(C(F)(F)F)cc4Cl)nn23)cc1,10.0,18.4,-32.8,3.4,3.5,0.0364
CCOC(=O)c1nn(-c2ccc(OCC)cc2)c2nc(-c3cccc(OC)c3)c(C#N)c(=O)n12,2.8,16.1,-7.0,17.2,9.7*,x
Cn1c(=O)cc(OCC(=O)N2CCC(N3CCCCC3)CC2)c2ccccc21,-4.3,2.4,3.7,4.1,0.3,-0.0601
CC1CCc2cc(F)ccc2N1C(=O)C1(C)CC1(Cl)Cl (stereo not given),38.4,18.6,-16.7,30.5,0.5,0.847
COC(=O)c1ccc(N2C(=O)CC(N(C)CCc3ccc(OC)c(OC)c3)C2=O)cc1 (stereo not given),37.4,37.0,-21.0,138.4*,0.4,0.503
CCCCCC(C)NC(=O)c1ccoc1C (stereo not given),x,78.1*,-10.5,19.3,-0.1,-0.355
CCOC(=O)C1=C(C)NC(SC(C)=O)=NC1c1ccc(OC(C)=O)c(OC)c1 (stereo not given),-10.3,76.0*,-19.2,11.0,0.4,1.19
O=[N+]([O-])c1cc(CN2CCCC2)c2cccnc2c1O,-2.8,-8.6,60.2*,4.8,1.3,x
COc1cc(SC)ccc1C(=O)NCCOc1ccc(Cl)cc1,-3.1,62.0*,-30.1,8.3,3.4,x
Clc1ccccc1Nc1nc(-c2cccnc2)cs1,x,10.5,x,x,2.3,x
SMILES,Yeast lifespan up,WT yeast gro inh,Yeast growth inh,Measles CPE,RAM network inh,hDAT+cocaine
O=C(COc1ccc(C(=S)N2CCC(Cc3ccccc3)CC2)cc1)N1CCOCC1,x,25.7,x,x,4.0,x
COc1ccc(C(=O)C23CC4CC(C2)CC(C(=O)c2ccc(OC)cc2)(C4)C3)cc1,x,6.4,x,x,9.1*,x
O=C(O)c1cc(NS(=O)(=O)c2ccc(N3CCCCC3)c([N+](=O)[O-])c2)cc(C(=O)O)c1,1.3,-6.5,-12.6,6.8,1.9,x
CCOC(=O)C1=C(C)NC(=O)NC1c1c(O)ccc2ccccc12 (stereo not given),-12.1,0.5,2.4,0.9,-0.1,1.35
Cc1ccc(N2CC(C(=O)N/N=C/c3cccc([N+](=O)[O-])c3)CC2=O)cc1 (stereo not given),9.4,-8.4,-25.0,17.0,3.8,0.0832
COc1ccc(CC(=O)Nc2ccc(C(=O)O)cc2NC(=O)Cc2ccc(OC)cc2)cc1,x,-9.3,x,x,2.8,x
COc1ccc(NC(=O)CSc2nnnn2-c2ccc(OC)cc2)cc1,-7.9,8.6,-10.4,4.8,1.1,0.27
COc1ccc(C2=NN(C(=O)c3cccs3)C(c3ccccc3O)C2)cc1 (stereo not given),x,85.3*,x,x,1.2,x
O=C(CCSc1nnc2scc(-c3ccccc3)n12)NCc1ccc2c(c1)OCO2,-0.8,0.1,-46.2,11.8,10.1*,0.578
COc1ccc(C(C(=O)NC(C)(C)C)N(Cc2cccs2)C(=O)CCC(=O)Nc2cc(C)on2)cc1 (stereo not given),x,-19.0,-13.7,9.9,-1.4,2.96*
CCn1c(COc2cc(C)ccc2C(C)C)nnc1SCC(=O)Nc1nccs1,x,1.9,x,x,4.8,x
CC1=[N+](CC(=O)c2ccccc2)CCn2cccc21,x,-7.0,x,x,1.1,x
CC(=O)Nc1ccc(NC(=O)C(C)Oc2ccc(Cl)cc2Cl)cc1 (stereo not given),x,7.1,x,x,0.6,x
COc1ccc(C(=O)/C=C/N2CCCCC2)cc1OC,-5.7,8.9,53.1*,4.4,3.4,0.769
O=C(N/N=C1\CCCc2c1[nH]c1ccc([N+](=O)[O-])cc21)c1ccncc1,4.8,5.4,-16.9,8.4,8.4*,x
CC(C(=O)Nc1nc2ccccc2s1)n1cc([N+](=O)[O-])cn1 (stereo not given),x,10.1,x,x,-0.2,x
O=C(CSc1nnc(-c2ccco2)n1Cc1ccco1)Nc1ccccc1,-7.8,-7.7,-19.4,4.6,11.3*,0.699
Cc1cccc(N=N/C(=C\O)C(=O)c2ccc(Br)cc2)c1,x,96.5*,x,x,4.1,x
O=C(Nc1ccc(Cl)cc1)NC1CCCCC1,-9.3,2.2,-19.8,26.1,3.4,-0.133
CS(=O)(=O)N1CCc2cc(-c3csc(NC(=O)C(c4ccccc4)c4ccccc4)n3)ccc21,-5.7,-19.4,-23.0,5.6,5.5,0.0579
CCOc1ccc(-n2nnnc2-c2nc3ccccc3s2)cc1,-1.2,3.6,-2.5,26.2*,1.4,x
Cc1ccccc1Cc1c(C)nc2nc(SCC(=O)NCc3ccco3)nn2c1C,-15.3,4.9,-45.8,4.9,1.6,-7.93*
O=C(CN1C(=O)COc2ccccc21)N(Cc1cccnc1)Cc1cccc(F)c1,15.8,77.4*,-45.0,5.9,1.5,0.819
NC(=S)N/N=C/c1coc2c(ccc3ccccc32)c1=O,12.4,-2.8,-29.5,22.3,0.8,x
O=S(=O)(Nc1ccc(-n2cccc2)cc1)c1ccc(F)cc1,x,-11.0,x,x,-1.1,x
Cc1cc2cc(C(c3nnnn3Cc3ccco3)N3CCc4ccccc4C3)c(=O)[nH]c2cc1C (stereo not given),29.9,9.3,-67.1,8.9,0.8,3.87*
Cc1cc(OC(=O)c2ccc(S(=O)(=O)N(C)C)cc2)c([N+](=O)[O-])c(=O)[nH]1,x,9.2,x,x,0.8,x
C[n+]1c2n(c3ccccc31)N=C(c1ccc(-c3ccccc3)cc1)CS2,x,87.3*,x,x,-1.4,x

# Screens: PubChem, several laboratories
